≈ marks a conversion by molar mass, not a printed value. Calls of active or inactive are those of the source. No cut-off for these calls is given here.
Legend:
Leishmania donovani [1] = experiment: Antileishmanial activity against Leishmania donovani MHOM/IN/80/Dd8 promastigotes at 10 ug/ml after 72 hrs; assay type: functional
How it was run: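 Promastigotes were transfected with firefly luciferase and kept in medium 199 with 10% foetal calf serum, penicillin/streptomycin and G418. Late-log cells (5×10⁵/well) were exposed for 72 h to serial dilutions (1–10 range) in DMSO, with DMSO controls. Luminescence was read with Steady-Glo. % inhibition = (N − n)×100/N, using mean RLU of control (N) and treated (n) wells.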

Leishmania donovani [2] = experiment: Antileishmanial activity against Leishmania donovani MHOM/IN/80/Dd8 amastigotes infected in mouse J774A.1 cells after 72 hrs; assay type: functional, organism-based; settings: MHOM/IN/80/Dd8, J774.A1, 72 h
How it was run: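 J774A.1 macrophages (1.5×10⁴/well) were cultured in RPMI-1640 with 10% foetal calf serum at 37 °C in CO₂. After 24 h they were infected with stationary-phase luciferase-transfected promastigotes (2.25×10⁵/well), which transform into amastigotes. Test material (0.25–10 range) in complete medium was then applied for 72 h. Steady-Glo luminescence of treated wells was compared with untreated controls.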

[3] = Cytotoxicity against mouse J774A1 cells after 72 hrs by MTT assay; assay type: cell-based, J774.A1
How it was run: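 J774A.1 cells were kept in RPMI with 10% foetal calf serum and gentamycin. Cells (1×10⁴/well) were exposed to graded concentrations diluted from DMSO stocks for 72 h at 37 °C in humidified CO₂. MTT (5 mg/ml stock in PBS) was added for 2 h, and formazan was dissolved in DMSO and read at 544 nm. CC50 was the concentration giving 50% viability loss versus medium-only cells, estimated by template.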

[4] = (§1) Selectivity index, ratio of CC50 for mouse J774A1 cells to IC50 for Leishmania donovani MHOM/IN/80/Dd8 amastigotes; assay type: functional, J774.A1
How it was run: (§2)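 Ratio of J774A.1 CC50 (MTT, 72 h) to IC50 from the luciferase assay on intracellular amastigotes in J774A.1 macrophages (72 h exposure).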

Leishmania donovani [5] = experiment: Antileishmanial activity against Leishmania donovani MHOM/IN/80/Dd8 amastigotes infected in golden hamster at 50 mg/kg, ip administered 5 times per day for 5 days; assay type: functional
How it was run: (§3)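 Golden hamsters infected with L. donovani MHOM/IN/80/Dd8 were randomized into groups by parasite burden, 4–6 animals per sample. Intraperitoneal dosing began 2 days after biopsy. Post-treatment biopsy was taken on day 7 after the last dose, and amastigotes were counted by Giemsa staining. Percentage inhibition was calculated from actual and initial counts in treated animals and the fold increase in untreated controls.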

Leishmania donovani [6] = experiment: Antileishmanial activity against Leishmania donovani MHOM/IN/80/Dd8 promastigotes at 0.5 ug/ml after 72 hrs; assay type: functional
Leishmania donovani [7] = experiment: Antileishmanial activity against Leishmania donovani MHOM/IN/80/Dd8 amastigotes infected in golden hamster at 20 mg/kg, ip administered 5 times per day for 5 days; assay type: functional; settings: route intraperitoneal; how it was run: as §3
Leishmania donovani [8] = experiment: Antileishmanial activity against Leishmania donovani MHOM/IN/80/Dd8 promastigotes at […] after 72 hrs; assay type: functional, organism-based
J774.A1 = experiment: as §1; assay type: functional; how it was run: as §2
Leishmania donovani [9] = experiment: Antileishmanial activity against Leishmania donovani MHOM/IN/80/Dd8 amastigotes infected in golden hamster at 40 mg/kg, ip administered 5 times per day for 5 days; assay type: functional, organism-based; set-up: dose 40 mg/kg; how it was run: as §3

`COc1cc(-c2cc(SC)nc(Nc3nc(NCCCN4CCOCC4)nc(NCCCN4CCOCC4)n3)n2)cc(OC)c1OC` gave an Activity (Leishmania donovani [1]) of 75.2%.

`CCCCNc1cc(-c2cc(OC)c(OC)c(OC)c2)nc(N)n1` gave an Activity (Leishmania donovani [1]) of 84.4%, an IC50 (Leishmania donovani [2]) of 4.99 µg/mL (≈ 15 µM) and a CC50 at 72 h [3] of 49.9 µg/mL (≈ 150 µM). The “Ratio CC50/IC50” value [4] was 10 and the Activity (Leishmania donovani [5]; route intraperitoneal) was 54.1%.

For `COc1ccc(-c2cc(SC)nc(Nc3nc(N4CCN(C)CC4)nc(N4CCN(C)CC4)n3)n2)cc1OC`, the Activity (Leishmania donovani [1]) was 99.8%, the IC50 (Leishmania donovani [2]) was 0.89 µg/mL (≈ 1.61 µM) and the CC50 at 72 h [3] was 36.2 µg/mL (≈ 65.6 µM). For the same compound, the “Ratio CC50/IC50” value [4] was 40.71.

In the case of `N=C(N)c1ccc(OCCCCCOc2ccc(C(=N)N)cc2)cc1` [PENTAMIDINE], the Activity (Leishmania donovani [6]) was 85%, the CC50 at 72 h [3] was 31.3 µg/mL (≈ 92 µM) and the Activity (Leishmania donovani [7]) was 84.1%.

With `CCCCNc1nc(NCCCC)nc(Nc2nc(SC)cc(-c3cc(OC)c(OC)c(OC)c3)n2)n1` the Activity (Leishmania donovani [1]) was 75.5%.

With `COc1ccc(-c2cc(SC)nc(Nc3nc(NC(C)C)nc(NC(C)C)n3)n2)cc1OC` the Activity (Leishmania donovani [1]) was “inactive”.

`COc1cc(-c2cc(SC)nc(Nc3nc(NCCN4CCOCC4)nc(NCCN4CCOCC4)n3)n2)cc(OC)c1OC` gave an Activity (Leishmania donovani [1]) of 42.5%.

In the case of `CCN1CCN(c2nc(Nc3nc(SC)cc(-c4ccc(OC)c(OC)c4)n3)nc(N3CCN(CC)CC3)n2)CC1`, the Activity (Leishmania donovani [1]) was “inactive”.

With `CCN(CC)CCNc1nc(NCCN(CC)CC)nc(Nc2nc(SC)cc(-c3cc(OC)c(OC)c(OC)c3)n2)n1` the Activity (Leishmania donovani [1]) was “inactive”.

`COc1ccc(-c2cc(SC)nc(Nc3nc(NCCCN4CCOCC4)nc(NCCCN4CCOCC4)n3)n2)cc1OC` gave an Activity (Leishmania donovani [1]) of 35.2%.

`CCN(CC)CCNc1nc(NCCN(CC)CC)nc(Nc2nc(SC)cc(-c3ccc(OC)c(OC)c3)n2)n1` showed an Activity (Leishmania donovani [1]) of 94.7%, an IC50 (Leishmania donovani [2]) of 4.88 µg/mL (≈ 8.34 µM) and a CC50 at 72 h [3] of 42 µg/mL (≈ 71.8 µM). For the same compound, the “Ratio CC50/IC50” value [4] was 8.6.

For `CCCCNc1nc(NCCCC)nc(Nc2nc(SC)cc(-c3ccc(OC)c(OC)c3)n2)n1`, the Activity (Leishmania donovani [1]) was 78.6%.

`COc1cc(-c2cc(SC)nc(Nc3nc(N4CCN(C)CC4)nc(N4CCN(C)CC4)n3)n2)cc(OC)c1OC` showed an Activity (Leishmania donovani [1]) of 99.5%, an IC50 (Leishmania donovani [2]) of 1.34 µg/mL (≈ 2.3 µM) and a CC50 at 72 h [3] of 16.5 µg/mL (≈ 28.4 µM). The “Ratio CC50/IC50” value [4] was 12.34.

`COc1cc(-c2cc(N3CCN(C)CC3)nc(N)n2)cc(OC)c1OC` gave an Activity (Leishmania donovani [1]) of 63.88%.

`COc1cc(-c2cc(SC)nc(Nc3nc(N4CCOCC4)nc(N4CCOCC4)n3)n2)cc(OC)c1OC` gave an Activity (Leishmania donovani [1]) of 80.8%, an IC50 (Leishmania donovani [2]) of 7.02 µg/mL (≈ 12.6 µM) and a CC50 at 72 h [3] of 10.8 µg/mL (≈ 19.5 µM). The “Ratio CC50/IC50” value [4] was 1.54.

For `COc1cc(-c2cc(NCCN3CCOCC3)nc(N)n2)cc(OC)c1OC`, the Activity (Leishmania donovani [1]) was 68.5%.

In the case of `COc1ccc(-c2cc(SC)nc(Nc3nc(NCCN4CCOCC4)nc(NCCN4CCOCC4)n3)n2)cc1OC`, the Activity (Leishmania donovani [1]) was “inactive”.

With `COc1cc(-c2cc(SC)nc(Nc3nc(NC(C)(C)C)nc(NC(C)(C)C)n3)n2)cc(OC)c1OC` the Activity (Leishmania donovani [1]) was 95.8%, the IC50 (Leishmania donovani [2]) was 2.97 µg/mL (≈ 5.62 µM) and the CC50 at 72 h [3] was 9.8 µg/mL (≈ 18.5 µM). For the same compound, the “Ratio CC50/IC50” value [4] was 3.29.

In the case of `COc1cc(-c2cc(SC)nc(Nc3nc(NC(C)C)nc(NC(C)C)n3)n2)cc(OC)c1OC`, the Activity (Leishmania donovani [1]) was 94.5%, the IC50 (Leishmania donovani [2]) was 1.04 µg/mL (≈ 2.08 µM) and the CC50 at 72 h [3] was 1.9 µg/mL (≈ 3.8 µM). The “Ratio CC50/IC50” value [4] was 1.82.

`CCN1CCN(c2nc(Nc3nc(SC)cc(-c4cc(OC)c(OC)c(OC)c4)n3)nc(N3CCN(CC)CC3)n2)CC1` gave an Activity (Leishmania donovani [1]) of 100%, an IC50 (Leishmania donovani [2]) of 4.56 µg/mL (≈ 7.47 µM) and a CC50 at 72 h [3] of 27.4 µg/mL (≈ 44.8 µM). The “Ratio CC50/IC50” value [4] was 6.

Work on `COc1cc(-c2cc(N3CCCCC3)nc(N)n2)cc(OC)c1OC` yielded an Activity (Leishmania donovani [1]) of 88%, an IC50 (Leishmania donovani [2]) of 7.09 µg/mL (≈ 20.6 µM) and a CC50 at 72 h [3] of 10.4 µg/mL (≈ 30.3 µM). The “Ratio CC50/IC50” value [4] was 1.47.

`CCN(CC)CCNc1cc(-c2cc(OC)c(OC)c(OC)c2)nc(N)n1` gave an Activity (Leishmania donovani [1]) of 95.1%, an IC50 (Leishmania donovani [2]) of 5.12 µg/mL (≈ 13.6 µM) and a CC50 at 72 h [3] of 81.5 µg/mL (≈ 217 µM). The “Ratio CC50/IC50” value [4] was 15.92 and the Activity (Leishmania donovani [5]; route intraperitoneal) was 48.46%.

`COc1cc(-c2cc(SC)nc(Nc3nc(N4CCCCC4)nc(N4CCCCC4)n3)n2)cc(OC)c1OC` gave an Activity (Leishmania donovani [1]) of 90.8%, an IC50 (Leishmania donovani [2]) of 1.8 µg/mL (≈ 3.26 µM) and a CC50 at 72 h [3] of 51.7 µg/mL (≈ 93.5 µM). For the same compound, the “Ratio CC50/IC50” value [4] was 28.7 and the Activity (Leishmania donovani [5]; route intraperitoneal) was 56.58%.

Compound `COc1ccc(-c2cc(SC)nc(Nc3nc(N4CCCCC4)nc(N4CCCCC4)n3)n2)cc1OC` has an Activity (Leishmania donovani [1]) of 53.8%.

sodium stibogluconate gave an Activity (Leishmania donovani [8]) of 40%, a Ratio CC50/IC50 (J774.A1) of 5.53 and an Activity (Leishmania donovani [5]) of 48.5%. The Activity (Leishmania donovani [9]) was 92%.

Work on `CCCNc1nc(NCCC)nc(Nc2nc(SC)cc(-c3ccc(OC)c(OC)c3)n2)n1` yielded an Activity (Leishmania donovani [1]) of 85.6%, an IC50 (Leishmania donovani [2]) of 2.27 µg/mL (≈ 4.82 µM) and a CC50 at 72 h [3] of 14.3 µg/mL (≈ 30.5 µM). For the same compound, the “Ratio CC50/IC50” value [4] was 6.31.

`COc1cc(-c2cc(N3CCOCC3)nc(N)n2)cc(OC)c1OC` gave an Activity (Leishmania donovani [1]) of 43.9%.

With `COc1ccc(-c2cc(SC)nc(Nc3nc(N4CCOCC4)nc(N4CCOCC4)n3)n2)cc1OC` the Activity (Leishmania donovani [1]) was 90.5%, the IC50 (Leishmania donovani [2]) was 9.68 µg/mL (≈ 18.4 µM) and the CC50 at 72 h [3] was 23.9 µg/mL (≈ 45.3 µM). The “Ratio CC50/IC50” value [4] was 2.46.

In the case of `COc1cc(-c2cc(NCCCN3CCOCC3)nc(N)n2)cc(OC)c1OC`, the Activity (Leishmania donovani [1]) was 46.9%.

Compound `CCCNc1nc(NCCC)nc(Nc2nc(SC)cc(-c3cc(OC)c(OC)c(OC)c3)n2)n1` has an Activity (Leishmania donovani [1]) of 86.7% and a CC50 at 72 h [3] of 1.46 µg/mL (≈ 2.92 µM).

For `COc1ccc(-c2cc(SC)nc(Nc3nc(NC(C)(C)C)nc(NC(C)(C)C)n3)n2)cc1OC`, the Activity (Leishmania donovani [1]) was “inactive”.

— ChEMBL document CHEMBL1158391, “Synthesis and antileishmanial activity of novel 2,4,6-trisubstituted pyrimidines and 1,3,5-triazines” (Eur J Med Chem, 2009)
